The test system of data set [1] is Mycolicibacterium smegmatis. Nature of the data set: Antimycobacterial activity against Mycobacterium smegmatis MC2 by agar dilution method. In kind it is functional. Put shortly: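 Agar dilution in Middlebrook 7H11 agar with OADC, run along NCCLS-recommended lines; M. smegmatis ATCC 14468 (MC2); MIC determined in duplicate.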
(In general: In agar dilution the substance is mixed into plates at graded concentrations.)

Data set [2] has as its system Vero. Nature of the data set: Cytotoxicity against african green monkey Vero cells after 72 hrs by MTT assay. In kind it is cell-based. The following applies: Chlorocebus sabaeus. Put shortly:
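Mammalian Vero cells exposed to compounds at 62.5 µg/ml for 72 h; viability read by cellular conversion of MTT to formazan (Cell Titer 96 non-radioactive proliferation assay).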
On the technique in general: Tetrazolium assays rely on reduction of a dye to a coloured formazan, in cell work by metabolically active cells.

The target of data set [3] is DNA gyrase subunit B (Mycobacterium smegmatis (strain ATCC 700084 / mc(2)155), UniProt A0QNE0). Put plainly: Inhibition of Mycobacterium smegmatis MC2 DNA gyrase GyrB ATPase supercoiling activity. Details: species or system Mycolicibacterium smegmatis. Put shortly: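 Gyrase purified from M. smegmatis MC2 cells; compounds in DMSO pre-incubated with enzyme, then 400 ng relaxed pUC18 added in 35 mM Tris-HCl pH 7.5, 5 mM MgCl2, 25 mM K glutamate, 2 mM spermidine, 2 mM ATP, BSA, tRNA, 5% glycerol; 30 min; heat-stopped 65 °C 15 min; agarose gel, ethidium bromide staining; ciprofloxacin 10 µg/ml and 5% DMSO controls.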
DNA gyrase subunit B (Mycobacterium smegmatis (strain ATCC 700084 / mc(2)155), UniProt A0QNE0), sequence (A0QNE0 whole entry): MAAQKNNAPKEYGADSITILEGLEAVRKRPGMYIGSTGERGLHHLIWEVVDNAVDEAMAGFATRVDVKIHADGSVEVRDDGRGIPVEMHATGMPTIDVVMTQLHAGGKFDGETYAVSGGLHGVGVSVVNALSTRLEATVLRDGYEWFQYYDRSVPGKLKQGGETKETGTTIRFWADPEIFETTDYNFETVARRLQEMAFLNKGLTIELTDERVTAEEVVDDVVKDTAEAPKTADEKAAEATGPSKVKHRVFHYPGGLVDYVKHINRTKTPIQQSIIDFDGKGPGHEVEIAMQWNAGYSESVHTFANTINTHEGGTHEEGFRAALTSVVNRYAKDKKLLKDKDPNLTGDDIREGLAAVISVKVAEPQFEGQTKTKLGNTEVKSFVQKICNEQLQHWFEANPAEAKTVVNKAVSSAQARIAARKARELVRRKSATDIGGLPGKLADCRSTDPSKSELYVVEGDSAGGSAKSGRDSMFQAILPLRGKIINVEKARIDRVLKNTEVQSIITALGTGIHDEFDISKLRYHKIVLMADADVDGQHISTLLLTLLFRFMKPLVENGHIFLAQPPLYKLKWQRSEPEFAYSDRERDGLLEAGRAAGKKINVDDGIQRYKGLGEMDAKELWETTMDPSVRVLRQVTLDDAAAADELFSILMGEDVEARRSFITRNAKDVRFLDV

For data set [4], the system named is Mycobacterium tuberculosis. Nature of the data set: Antimycobacterial activity against Mycobacterium tuberculosis H37Rv by agar dilution method. The class given is functional. Put shortly: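 Agar dilution MIC on Middlebrook 7H11 agar with OADC, following the NCCLS-recommended approach, run in duplicate. The MDR clinical isolate was resistant to isoniazid, rifampicin, ethambutol and ofloxacin.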

For data set [5], the system named is Mus musculus. Put plainly: Phototoxicity in Swiss albino mouse assessed as ear thickness at 140 mg/kg, po after 4 hrs of irradiation. The class given is organism-based. Further details: dose 140 mg/kg, route oral. The settings on record: in vivo. An outline of the steps: (§1)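 Female Swiss albino mice (~2 months, 20-25 g), fasted ≥18 h, single 140 mg/kg oral gavage dose; groups of 6 (compound, lomefloxacin HCl 140 mg/kg, 0.5% carboxymethylcellulose vehicle 10 ml/kg); UV irradiation 4 h (~18 J/cm²) right after dosing; both ears scored for erythema, oedema, thickness pre-dose, at end of irradiation, and ~24-96 h; thickness given as mean of both ears ± SEM.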

For data set [6], the system named is Mus musculus. Nature of the data set: Phototoxicity in Swiss albino mouse assessed as ear thickness at 140 mg/kg, po after 24 hrs of irradiation. Further details: dose 140 mg/kg, route oral. In kind it is organism-based. The settings on record: in vivo. An outline of the steps:
as §1

The subject of data set [7] is Mus musculus. Nature of the data set: Phototoxicity in Swiss albino mouse assessed as ear thickness at 140 mg/kg, po after 48 hrs of irradiation. The class given is organism-based. Details: dose 140 mg/kg, route oral. The following applies: in vivo. An outline of the steps: as §1
Data set [8] relates to Mus musculus. Nature of the data set: Phototoxicity in Swiss albino mouse assessed as ear thickness at 140 mg/kg, po after 72 hrs of irradiation. Details: dose 140 mg/kg, route oral. The settings on record: in vivo. The class given is organism-based. Put shortly:
as §1

For data set [9], the system named is Mus musculus. Nature of the data set: Phototoxicity in Swiss albino mouse assessed as ear thickness at 140 mg/kg, po after 96 hrs of irradiation. The class given is organism-based. Details: dose 140 mg/kg, route oral. The settings on record: in vivo. An outline of the steps: as §1
Data set [10] deals with Mus musculus. Nature of the data set: Phototoxicity in Swiss albino mouse assessed as erythema incidence at 140 mg/kg, po after 24 hrs of irradiation. In kind it is organism-based. The following applies: in vivo. Details: dose 140 mg/kg, route oral. An outline of the steps: as §1
Data set [11] deals with Mus musculus. Nature of the data set: (§2) Phototoxicity in Swiss albino mouse assessed as erythema incidence at 140 mg/kg, po after 48 hrs of irradiation. Details: dose 140 mg/kg, route oral. In kind it is organism-based. The following applies: in vivo. An outline of the steps:
as §1

Data set [12] relates to Mus musculus. The description is as §2. The class given is organism-based. Details: dose 140 mg/kg, route oral. The settings on record: in vivo. An outline of the steps:
as §1
The source holds these as a separate data set.

In data set [13] the test system is Mus musculus. Nature of the data set: Phototoxicity in Swiss albino mouse assessed as erythema incidence at 140 mg/kg, po after 96 hrs of irradiation. Further details: dose 140 mg/kg, route oral. The class given is organism-based. The following applies: in vivo. Put shortly: as §1

In brackets after ≈: the same amount, converted by molar mass. Some results are limits rather than exact numbers.

Here are results for 16 compounds from ChEMBL document CHEMBL1144027, “Synthesis and antimycobacterial evaluation of newer 1-cyclopropyl-1,4-dihydro-6-fluoro-7-(substituted secondary amino)-8-methoxy-5-(sub)-4-oxoquinoline-3-carboxylic acids” (Bioorg Med Chem, 2008).

On to `COc1c(N2CCN(C(=O)C3COc4ccccc4O3)CC2)c(F)c([N+](=O)[O-])c2c(=O)c(C(=O)O)cn(C3CC3)c12` (stereo not given), for which the figures for the MIC in data set [1] and in data set [4] were 2.74 µM (≈ 1.56 µg/mL) and 1.37 µM (≈ 0.779 µg/mL), respectively. The IC50 – broadly, the concentration needed to halve the response being measured – is 110 µM in data set [2] and above 87.9 µM in data set [3].

For `CCN(CC)C(=O)C1CCCN(c2c(F)cc3c(=O)c(C(=O)O)cn(C4CC4)c3c2OC)C1` (stereo not given), the MIC (as a rule, the lowest concentration that inhibits growth of the organism) in [1] is 0.85 µM (≈ 0.391 µg/mL); in data set [4], 1.69 µM (≈ 0.777 µg/mL). The IC50 was 136 µM in data set [2] and above 109 µM in [3]. The Activity is recorded as 0.38 mm in data set [5]; 0.36 mm in data set [6]; 0.37 mm in data set [7]; 0.39 mm in data set [8]; 0.39 mm in data set [9]; “Non-toxic” in [10]. For the same compound, the Activity entry in data set [11], in [12] and in [13] was “Non-toxic” throughout.

As to `COc1c(N2CCN(Cc3ccc4c(c3)OCO4)CC2)c(F)c(N)c2c(=O)c(C(=O)O)cn(C3CC3)c12`, the MIC in data set [1] came to 6.13 µM (≈ 3.13 µg/mL); in [4], 3.06 µM (≈ 1.56 µg/mL).

With `COc1c(N2CCN(C(=O)c3ccco3)CC2)c(F)c([N+](=O)[O-])c2c(=O)c(C(=O)O)cn(C3CC3)c12`, the figures for the MIC in data set [1] and in data set [4] were 12.5 µM (≈ 6.25 µg/mL) and 6.25 µM (≈ 3.13 µg/mL), respectively.

For the compound `CCN(CC)C(=O)C1CCCN(c2c(F)c([N+](=O)[O-])c3c(=O)c(C(=O)O)cn(C4CC4)c3c2OC)C1` (stereo not given), the MIC was 12.4 µM (≈ 6.25 µg/mL) in [1] and 1.55 µM (≈ 0.782 µg/mL) in data set [4]. Besides, in [2], the IC50 was determined as 124 µM.

For `COc1c(N2CCC(N3CCCCC3)CC2)c(F)cc2c(=O)c(C(=O)O)cn(C3CC3)c12`, the MIC in data set [1] came out at 14.1 µM (≈ 6.25 µg/mL); in data set [4], 7.06 µM (≈ 3.13 µg/mL).

As for `COc1c(N2CCC(N3CCCCC3)CC2)c(F)c([N+](=O)[O-])c2c(=O)c(C(=O)O)cn(C3CC3)c12`, the MIC in data set [1] worked out at 12.8 µM (≈ 6.25 µg/mL); in [4] it was 6.41 µM (≈ 3.13 µg/mL).

For the compound `COc1c(N2CCN(C(c3ccccc3)c3ccc(Cl)cc3)CC2)c(F)c([N+](=O)[O-])c2c(=O)c(C(=O)O)cn(C3CC3)c12` (stereo not given), the MIC in data set [1] came out at 10.3 µM (≈ 6.25 µg/mL); in data set [4] it was 1.28 µM (≈ 0.777 µg/mL). For the same compound, the IC50 in data set [2] worked out at 103 µM.

For the compound `COc1c(N2CCn3cc(C(=O)O)nc3C2)c(F)c([N+](=O)[O-])c2c(=O)c(C(=O)O)cn(C3CC3)c12`, the MIC is 6.42 µM (≈ 3.13 µg/mL) in [1] and 3.12 µM (≈ 1.52 µg/mL) in data set [4]. Also, half-maximal inhibition in [2] (IC50) required 128 µM.

Regarding `COc1c(N2CCN(C(=O)c3ccco3)CC2)c(F)cc2c(=O)c(C(=O)O)cn(C3CC3)c12`, the MIC in [1] and in data set [4] was 13.7 µM (≈ 6.25 µg/mL) in each case.

In the case of `COc1c(N2CCN(C)C(c3ccccc3)C2)c(F)c([N+](=O)[O-])c2c(=O)c(C(=O)O)cn(C3CC3)c12` (stereo not given), the results for the MIC in [1] and in data set [4] were 6.3 µM (≈ 3.13 µg/mL) and 3.14 µM (≈ 1.56 µg/mL), respectively. The IC50 in [2] was 126 µM.

As to `COc1c(N2CCC(n3c(=O)[nH]c4cc(Cl)ccc43)CC2)c(F)c([N+](=O)[O-])c2c(=O)c(C(=O)O)cn(C3CC3)c12`, the MIC in data set [1] is 10.9 µM (≈ 6.25 µg/mL); in [4], 5.47 µM (≈ 3.13 µg/mL).

With `COc1c(N2CCn3cc(C(=O)O)nc3C2)c(F)cc2c(=O)c(C(=O)O)cn(C3CC3)c12`, the values for the MIC in data set [1] and in [4] were 7.08 µM (≈ 3.13 µg/mL) and 3.53 µM (≈ 1.56 µg/mL), respectively. Half-maximal inhibition in data set [2] (IC50) required 141 µM.

Regarding `COc1c(N2COCC2(C)C)c(F)cc2c(=O)c(C(=O)O)cn(C3CC3)c12`, the MIC in data set [1] was found to be 16.6 µM (≈ 6.25 µg/mL); in data set [4] it was 4.14 µM (≈ 1.56 µg/mL). In addition, in [2], the midpoint of inhibition, the IC50, lay at 166 µM.

Turning to `COc1ccc(CC2C3=C(CCCC3)CCN2c2c(F)cc3c(=O)c(C(=O)O)cn(C4CC4)c3c2OC)cc1` (stereo not given), the values for the minimal inhibitory concentration (MIC) in [1] and in data set [4] were 2.93 µM (≈ 1.56 µg/mL) and 1.46 µM (≈ 0.778 µg/mL), respectively. The IC50 is 117 µM in [2] and 75.1 µM in data set [3].

Consider `COc1c(N2CCSCC2)c(F)c([N+](=O)[O-])c2c(=O)c(C(=O)O)cn(C3CC3)c12`, for which the MIC in data set [1] turned out to be 3.68 µM (≈ 1.56 µg/mL); in data set [4], 1.84 µM (≈ 0.779 µg/mL). The IC50 is 148 µM in [2] and above 118 µM in data set [3].
